pIC50: −log10 of the molar value.
Legend:
[1] = molecular target: T1, Rap guanine nucleotide exchange factor 3 (Homo sapiens, UniProt O95398); assay: (§1) Antagonist activity at recombinant full length EPAC1 (unknown origin) assessed as inhibition of cAMP-mediated Rap1b-BODIPY GDP nucleotide exchange activity
T1 sequence (O95398 whole entry): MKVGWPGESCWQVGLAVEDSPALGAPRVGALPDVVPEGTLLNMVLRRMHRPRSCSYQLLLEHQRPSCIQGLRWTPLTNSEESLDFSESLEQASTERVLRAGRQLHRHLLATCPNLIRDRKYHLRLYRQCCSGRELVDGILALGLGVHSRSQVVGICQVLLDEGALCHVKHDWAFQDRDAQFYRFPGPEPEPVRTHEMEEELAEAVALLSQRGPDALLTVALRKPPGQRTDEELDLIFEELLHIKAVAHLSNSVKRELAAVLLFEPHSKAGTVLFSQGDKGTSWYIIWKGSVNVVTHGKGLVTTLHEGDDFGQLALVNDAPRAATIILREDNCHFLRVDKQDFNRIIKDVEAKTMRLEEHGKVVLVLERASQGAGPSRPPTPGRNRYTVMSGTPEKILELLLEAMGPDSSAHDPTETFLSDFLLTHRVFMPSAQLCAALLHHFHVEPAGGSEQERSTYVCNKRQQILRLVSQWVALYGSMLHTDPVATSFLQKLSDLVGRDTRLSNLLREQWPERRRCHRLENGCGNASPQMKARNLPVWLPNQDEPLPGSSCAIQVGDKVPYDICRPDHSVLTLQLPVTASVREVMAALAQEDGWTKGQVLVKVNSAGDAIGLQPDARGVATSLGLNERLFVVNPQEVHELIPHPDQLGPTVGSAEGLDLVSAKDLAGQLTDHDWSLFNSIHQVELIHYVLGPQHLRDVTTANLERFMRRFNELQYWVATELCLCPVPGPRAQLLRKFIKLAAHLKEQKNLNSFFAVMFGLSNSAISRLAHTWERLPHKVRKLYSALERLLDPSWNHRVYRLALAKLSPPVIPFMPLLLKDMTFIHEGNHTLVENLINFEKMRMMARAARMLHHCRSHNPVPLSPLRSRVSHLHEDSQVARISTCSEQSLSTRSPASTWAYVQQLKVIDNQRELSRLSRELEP
Procedure, shortened: (§2)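 Guanine nucleotide exchange on Rap1b loaded with BODIPY-GDP (Rap1b-bGDP), catalysed by EPAC1 in the presence of 20 μM cAMP. Inhibitor is tested over a dose range. GEF activity is expressed as a normalized reaction rate constant, and IC50 is taken from the dose-response curves. Values are mean ± SE, n = 3.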

[2] = molecular target: Rap guanine nucleotide exchange factor 4 (Homo sapiens, UniProt Q8WZA2); assay: Antagonist activity at recombinant full length EPAC2 (unknown origin) assessed as inhibition of cAMP-mediated Rap1b-BODIPY GDP nucleotide exchange activity
Procedure, shortened: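 Guanine nucleotide exchange on Rap1b loaded with bGDP, catalysed by EPAC2 in the presence of 20 μM cAMP and run across a compound dose range. Relative GEF activity is expressed as the normalized reaction rate constant.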

[3] = molecular target: T2, Rap guanine nucleotide exchange factor 3 (Homo sapiens) (UniProt O95398); assay: as §1; procedure, shortened: as §2
T2 sequence (whole entry): T1 sequence (O95398 whole entry)

Row | SMILES | pIC50 [1] | pIC50 [2] | inhibition [3] | inhibition [2]
1 | C[C@@H]1CCc2c(cc(Br)c(F)c2Br)N1C=O | 5.26 | 4.77 |  | 
2 | CC(C)(C)c1cc(C(=O)/C(C#N)=N/Nc2cccc(Cl)c2)no1 | 4.97 to 5.04 | 5.05 to 5.36 | Dose-dependent effect | Dose-dependent effect

— ChEMBL document CHEMBL4177657, “Structure-activity relationships of 2-substituted phenyl-N-phenyl-2-oxoacetohydrazonoyl cyanides as novel antagonists of exchange proteins directly activated by cAMP (EPACs)” (Bioorg Med Chem Lett, 2017)
